# From ChEMBL document CHEMBL1136332, “Structure-activity relationship of triaryl propionic acid analogues on the human EP3 prostanoid receptor” (Bioorg Med Chem Lett, 2003)
# Tests used:
# [1] = target: Prostaglandin E2 receptor EP4 subtype (Homo sapiens, UniProt P35408); experiment: Affinity at human Prostanoid EP4 receptor in the human embryonic kidney (HEK) 293 cell line.; format: cell-based, HEK293
# [2] = target: T1, Prostaglandin E2 receptor EP3 subtype (Homo sapiens, UniProt P43115); experiment: Affinity at human Prostanoid EP3 receptor in the human embryonic kidney (HEK) 293 cell line.; format: cell-based, HEK293
# T1 sequence (P43115 whole entry): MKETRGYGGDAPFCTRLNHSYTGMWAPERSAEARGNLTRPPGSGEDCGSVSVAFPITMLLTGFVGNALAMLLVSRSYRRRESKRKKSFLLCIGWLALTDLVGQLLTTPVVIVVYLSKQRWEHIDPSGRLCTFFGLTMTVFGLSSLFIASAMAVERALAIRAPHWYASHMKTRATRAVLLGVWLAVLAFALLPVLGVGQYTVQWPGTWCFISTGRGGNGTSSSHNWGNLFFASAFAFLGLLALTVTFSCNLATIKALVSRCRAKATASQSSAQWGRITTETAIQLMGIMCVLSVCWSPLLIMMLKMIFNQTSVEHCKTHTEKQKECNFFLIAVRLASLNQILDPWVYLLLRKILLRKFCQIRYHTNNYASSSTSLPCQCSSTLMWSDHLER
# [3] = target: T2, Prostaglandin E2 receptor EP1 subtype (Homo sapiens, UniProt P34995); experiment: Affinity at human Prostanoid EP1 receptor in the human embryonic kidney (HEK) 293 cell line.; format: cell-based, HEK293
# T2 sequence (P34995 whole entry): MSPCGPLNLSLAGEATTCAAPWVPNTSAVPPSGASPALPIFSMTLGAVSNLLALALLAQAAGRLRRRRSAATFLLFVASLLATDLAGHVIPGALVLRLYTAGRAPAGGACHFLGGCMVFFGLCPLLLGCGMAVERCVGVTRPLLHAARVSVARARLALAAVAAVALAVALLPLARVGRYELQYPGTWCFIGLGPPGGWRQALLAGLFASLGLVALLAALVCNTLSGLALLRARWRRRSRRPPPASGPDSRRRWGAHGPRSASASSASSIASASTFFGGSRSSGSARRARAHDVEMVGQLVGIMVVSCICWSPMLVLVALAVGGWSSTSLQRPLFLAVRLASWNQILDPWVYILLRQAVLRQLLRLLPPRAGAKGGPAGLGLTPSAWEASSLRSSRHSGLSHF
# [4] = target: Prostaglandin E2 receptor EP2 subtype (Homo sapiens, UniProt P43116); experiment: Affinity at human Prostanoid EP2 receptor in the human embryonic kidney (HEK) 293 cell line.; format: cell-based, HEK293
# Chain of Prostaglandin E2 receptor EP2 subtype (P43116 whole entry): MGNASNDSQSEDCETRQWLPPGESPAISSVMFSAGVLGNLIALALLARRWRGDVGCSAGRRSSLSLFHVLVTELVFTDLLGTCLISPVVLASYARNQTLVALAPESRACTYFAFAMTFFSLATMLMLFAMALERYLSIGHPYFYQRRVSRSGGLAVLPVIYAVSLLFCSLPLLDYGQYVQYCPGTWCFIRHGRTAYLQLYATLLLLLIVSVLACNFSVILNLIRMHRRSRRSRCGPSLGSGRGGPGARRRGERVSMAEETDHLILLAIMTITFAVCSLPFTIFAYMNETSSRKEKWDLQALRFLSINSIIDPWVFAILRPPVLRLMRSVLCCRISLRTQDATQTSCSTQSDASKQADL
# [5] = target: Prostaglandin D2 receptor DP (human) (UniProt Q13258); experiment: Ability to inhibit the binding of human DP receptor to PGD-2
# Chain of Prostaglandin D2 receptor DP (human) (Q13258 whole entry, looked up): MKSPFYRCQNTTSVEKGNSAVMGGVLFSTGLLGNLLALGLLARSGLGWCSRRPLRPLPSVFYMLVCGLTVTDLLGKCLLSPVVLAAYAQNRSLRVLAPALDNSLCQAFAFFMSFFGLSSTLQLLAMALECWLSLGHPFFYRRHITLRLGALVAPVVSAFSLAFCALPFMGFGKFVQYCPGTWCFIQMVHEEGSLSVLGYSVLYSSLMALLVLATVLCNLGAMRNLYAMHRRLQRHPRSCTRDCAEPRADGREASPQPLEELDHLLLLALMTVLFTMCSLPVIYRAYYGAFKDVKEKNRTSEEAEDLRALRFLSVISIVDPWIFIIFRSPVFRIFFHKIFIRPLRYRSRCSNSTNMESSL
# [6] = target: T3, Prostaglandin E2 receptor EP3 subtype (Homo sapiens) (UniProt P43115); experiment: Ability to inhibit the binding of human Prostanoid EP3 receptor to PGE-2 using EP3 functional assay
# T3 sequence (whole entry): T1 sequence (P43115 whole entry)
# Summary of the method: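 HEL 92.1.7 human erythroleukemia cells, which endogenously express EP3, at 2×10⁵ cells per incubation in HBSS with RO-20174 and forskolin. Antagonist (0–3×10⁻⁶ M, 0.5% DMSO final) preincubated 10 min at 37 °C. Sulprostone (0–3×10⁻⁵ M) was then added as agonist for 10 min at 37 °C. The reaction was stopped by 3 min boiling, and cAMP was read by SPA.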
# [7] = target: Prostaglandin F2-alpha receptor (Homo sapiens, UniProt P43088); experiment: Ability to inhibit the binding of human FP receptor to PGD-2
# Chain of Prostaglandin F2-alpha receptor (P43088 whole entry): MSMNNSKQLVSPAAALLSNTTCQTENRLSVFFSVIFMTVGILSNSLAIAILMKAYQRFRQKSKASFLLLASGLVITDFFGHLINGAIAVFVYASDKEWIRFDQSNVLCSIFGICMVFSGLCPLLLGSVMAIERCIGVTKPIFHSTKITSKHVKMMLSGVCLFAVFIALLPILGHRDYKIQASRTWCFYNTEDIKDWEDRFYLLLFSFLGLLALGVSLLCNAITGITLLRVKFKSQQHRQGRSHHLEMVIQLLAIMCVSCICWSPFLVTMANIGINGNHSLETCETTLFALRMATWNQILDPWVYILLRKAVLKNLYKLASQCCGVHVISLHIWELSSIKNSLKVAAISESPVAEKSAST
# Prostacyclin receptor = Prostacyclin receptor (Homo sapiens, UniProt P43119); experiment: Ability to inhibit the binding of human IP receptor to Prostaglandin I2 receptor
# Chain of Prostacyclin receptor (P43119 whole entry): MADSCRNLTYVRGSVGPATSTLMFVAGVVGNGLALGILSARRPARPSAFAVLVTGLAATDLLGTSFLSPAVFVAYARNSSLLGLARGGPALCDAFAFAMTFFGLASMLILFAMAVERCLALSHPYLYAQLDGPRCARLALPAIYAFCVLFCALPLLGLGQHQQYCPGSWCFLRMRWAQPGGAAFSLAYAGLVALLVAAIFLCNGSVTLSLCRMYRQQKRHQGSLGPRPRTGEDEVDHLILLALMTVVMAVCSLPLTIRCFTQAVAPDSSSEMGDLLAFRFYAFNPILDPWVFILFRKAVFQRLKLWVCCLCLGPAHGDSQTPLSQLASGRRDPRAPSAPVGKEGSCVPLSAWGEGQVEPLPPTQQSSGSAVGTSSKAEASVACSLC
# Thromboxane A2 receptor = target: T4, Thromboxane A2 receptor (Homo sapiens, UniProt P21731); experiment: Ability to inhibit the binding of human Thromboxane A2 receptor to TXA2
# T4 sequence (P21731 whole entry): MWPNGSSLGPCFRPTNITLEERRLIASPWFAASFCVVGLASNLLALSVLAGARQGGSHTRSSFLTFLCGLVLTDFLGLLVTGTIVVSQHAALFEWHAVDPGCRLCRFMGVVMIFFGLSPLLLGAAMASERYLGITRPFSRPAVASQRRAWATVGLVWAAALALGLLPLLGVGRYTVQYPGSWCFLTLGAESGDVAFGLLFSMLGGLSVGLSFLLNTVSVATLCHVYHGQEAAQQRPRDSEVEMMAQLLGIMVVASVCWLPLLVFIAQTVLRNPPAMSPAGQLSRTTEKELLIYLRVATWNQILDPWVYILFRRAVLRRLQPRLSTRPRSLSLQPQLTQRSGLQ
# Chain of Prostaglandin E2 receptor EP4 subtype (P35408 whole entry): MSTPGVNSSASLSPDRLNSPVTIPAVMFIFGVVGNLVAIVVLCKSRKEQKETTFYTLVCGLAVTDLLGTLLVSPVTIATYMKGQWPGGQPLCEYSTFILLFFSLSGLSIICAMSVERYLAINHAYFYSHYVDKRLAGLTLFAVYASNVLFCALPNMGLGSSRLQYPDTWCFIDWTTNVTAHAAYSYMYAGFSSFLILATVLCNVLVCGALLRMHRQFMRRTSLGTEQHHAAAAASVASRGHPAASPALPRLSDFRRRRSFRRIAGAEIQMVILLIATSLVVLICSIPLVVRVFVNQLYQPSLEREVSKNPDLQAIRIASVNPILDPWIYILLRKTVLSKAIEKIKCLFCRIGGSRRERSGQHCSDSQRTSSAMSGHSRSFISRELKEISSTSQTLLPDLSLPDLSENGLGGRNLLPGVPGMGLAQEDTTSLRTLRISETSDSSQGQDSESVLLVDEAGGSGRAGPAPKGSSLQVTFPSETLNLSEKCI
Ki [1] [nM],Ki [2] [nM],Ki [3] [nM],Ki [4] [nM],Ki [5] [nM],Kb [6] [nM],Ki [7] [nM],Ki (Prostacyclin receptor) [nM],Ki (Thromboxane A2 receptor) [nM],Structure (SMILES)
1000,89,9500,2900,–,–,–,–,–,O=C(O)CCc1ccccc1-c1cccc(-c2ccccc2COc2ccccc2)c1
2000,590,11900,3500,–,–,–,–,–,O=C(O)CCCc1ccccc1-c1cccc(-c2ccccc2OCc2ccccc2)c1
460,52,85000,2500,–,–,–,–,–,O=C(O)CNc1ccccc1-c1csc(-c2ccccc2OCc2ccccc2)c1
760,27,17500,2900,–,–,–,–,–,O=C(O)CCc1ccccc1-c1cc(-c2ccccc2OCc2ccccc2)cs1
1700,16,2600,1600,–,–,–,–,–,O=C(CCc1ccccc1-c1cccc(-c2ccccc2OCc2ccccc2)c1)NS(=O)(=O)c1cccs1
650,23,17800,2500,–,–,–,–,–,O=C(O)CCc1ccccc1-c1csc(-c2ccccc2OCc2ccccc2)c1
1200,820,8300,3600,–,–,–,–,–,CC(Cc1ccccc1-c1cccc(-c2ccccc2OCc2ccccc2)c1)C(=O)O (configuration not stated)
21000,1500,> 97000,> 97000,–,–,–,–,–,O=C(O)CCc1ccccc1-c1cccc(-c2ccc(OCc3ccccc3)cc2)c1
> 10000,1600,10000,7500,–,–,–,–,–,O=C(O)/C=C/c1ccccc1-c1ccc(Cl)c(Cl)c1
300,3,48000,2300,120,5.8,22000,710,400,O=C(O)C1CC1c1ccccc1-c1csc(-c2ccccc2OCc2ccccc2)c1 (configuration not stated)
–,–,8100,10000,–,–,–,–,–,O=C(/C=C/c1ccccc1-c1ccc(Cl)c(Cl)c1)NS(=O)(=O)c1cccs1
1100,1700,9300,3600,–,–,–,–,–,O=C(O)Cc1ccccc1-c1cccc(-c2ccccc2OCc2ccccc2)c1
1100,35,35000,4600,–,–,–,–,–,CC(CC(=O)O)c1ccccc1-c1csc(-c2ccccc2OCc2ccccc2)c1 (configuration not stated)
1800,55,8300,3700,–,–,–,–,–,O=C(O)CCc1ccccc1-c1cccc(-c2ccccc2OCc2ccccc2)c1
440,2300,230,150,–,–,–,–,–,O=C(O)c1ccc(CCCc2ccccc2OCc2ccccc2)cc1
1100,520,27000,4100,–,–,–,–,–,O=C(O)CCc1ccccc1-c1ccc(-c2ccccc2OCc2ccccc2)s1
6000,750,34000,8100,–,–,–,–,–,O=C(O)CCc1ccccc1-c1cccc(-c2ccccc2)c1
1700,84,72000,830,–,–,–,–,–,O=C(O)/C=C/c1ccccc1-c1cccc(-c2ccccc2OCc2ccccc2)c1
1900,7,12000,8100,–,–,–,–,–,Cc1cccc(/C=C/Cc2ccccc2/C=C/C(=O)O)c1OCc1ccccc1
980,460,13000,5500,–,–,–,–,–,CC(Cc1ccccc1-c1csc(-c2ccccc2OCc2ccccc2)c1)C(=O)O (configuration not stated)
1100,21,1100,4600,–,–,–,–,–,O=C(O)CCc1ccccc1-c1cccc(-c2ccccc2OCc2c(Cl)cccc2Cl)c1
